Measurements: ChEMBL document CHEMBL5331118, “Allosteric Inhibitors of Macrophage Migration Inhibitory Factor (MIF) Interfere with Apoptosis-Inducing Factor (AIF) Co-Localization to Prevent Parthanatos” (J Med Chem, 2023)
Activity calls are given as the source filed them. The rule behind the calls is not given here.

Experiments:
[1] = system: HeLa; assay: Inhibition of MNNG-induced DNA damage in human HeLa cells preincubated for 2 hrs followed by MNNG addition by gel electrophoresis assay; assay type: functional, cell-based; conditions: dose 50.0 µM, TDE = time-dependent effect
[2] = system: HeLa; assay: Induction of DNA damage in human HeLa cells by comet assay; assay type: toxicity, cell-based
[3] = system: HeLa; assay: Inhibition of MNNG-induced DNA damage in human HeLa cells preincubated for 2 hrs followed by MNNG addition and measured after 2 hrs by comet assay; assay type: functional, cell-based; conditions: time 4.0 hrs
Outline: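 Alkaline comet assay. HeLa cells were given 50 μM inhibitor or none for 2 h, then 10 μM MNNG for 2 h. Cells were embedded in 1% low-melt agarose and lysed overnight at 4 °C in alkaline lysis solution (pH > 13). Electrophoresis ran at pH > 12, 0.6 V/cm, 25 min. Slides were stained with 2.5 μg/mL PI, imaged by fluorescence microscopy and quantified by image analysis.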

[4] = system: HeLa; assay: (§1) Protection against MNNG-induced parthanatos in human HeLa cells assessed as cell viability preincubated for 3 hrs prior to MNNG addition and measured for 15 mins followed by fresh media replacement for 24 hrs by Hoechst 33342 and propidium iodide staining based flow cytometry analysis; assay type: functional; conditions: time 1635.0 min
Outline: (§2)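 HeLa cells in DMEM/10% FBS, 5×10^5 per well, were pretreated 3 h with 100 μM inhibitor, then given 50 μM MNNG for 15 min. Medium was replaced and cells were cultured 24 h. Trypsinized cells were stained with 7 μM Hoechst 33342 and 2 μM PI and analysed by flow cytometry. Hoechst-only cells were counted as live, Hoechst+PI cells as dead.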

[5] = system: HeLa; assay: as §1, with “analysis (reference value: 20 %)” for “analysis”; assay type: functional; conditions: time 1635 min; 27.25 h; outline: as §2
[6] = system: HeLa; assay: Protection against MNNG-induced parthanatos in human HeLa cells assessed as restoration of original phenotype after 0.5 to 3 hrs; assay type: functional, cell-based; conditions: time 0.5-3 hrs
[7] = system: HeLa; assay: Inhibition of MIF nuclear translocation in human HeLa cells at 100 uM preincubated for 3 hrs followed by MNNG stimulation for 15 mins by immunofluorescence staining based confocal microscopic analysis; assay type: functional, cell-based; conditions: time 195.0 min
Outline: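 HeLa cells on coverslips got ±100 μM inhibitor for 3 h, then MNNG (50 μM, 15 min), and were incubated overnight. They were methanol-fixed and blocked with 2% BSA. MIF was stained with a rabbit polyclonal and Alexa488 secondary, AIF with a mouse monoclonal and Alexa647 secondary, and nuclei with NucBlue. Nuclear localization was imaged by confocal microscopy.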

[8] = biological target: T1, Macrophage migration inhibitory factor (Homo sapiens) (UniProt P14174); assay: Reversible inhibition of recombinant human MIF tautomerase activity expressed in Escherichia coli BL21 assessed as recovery of enzyme activity at 25 uM using PP as substrate preincubated for 10 mins followed by substrate addition and measured after 20 mins by jump dilution method; conditions: time 30.0 min
T1 sequence (whole entry): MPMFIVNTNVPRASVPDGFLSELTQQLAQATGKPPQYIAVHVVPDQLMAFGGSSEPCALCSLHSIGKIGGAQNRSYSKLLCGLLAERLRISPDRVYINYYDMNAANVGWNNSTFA

[9] = system: HeLa; assay: Inhibition of MNNG-induced DNA damage in human HeLa cells preincubated for 2 hrs followed by MNNG addition and measured after 2 hrs by gel electrophoresis assay; assay type: functional, cell-based; conditions: dose 1.2-100 µM, time 4.0 hrs
[10] = system: HeLa; assay: Protection against MNNG-induced parthanatos in human HeLa cells assessed as restoration of original phenotype at 3.7 to 100 uM; assay type: functional, cell-based; conditions: dose 3.7-100 µM, TDE = time-dependent effect
[11] = biological target: T1, Macrophage migration inhibitory factor (Homo sapiens); assay: Inhibition of recombinant C-terminal His-tagged human MIF tautomerase activity expressed in Escherichia coli BL21 assessed as residual activity at 10 uM using PP as substrate preincubated for 10 mins and followed by substrate addition and measured for 3 mins by microplate reader analysis relative to control; conditions: time 13.0 min

O=C(Nc1ccccc1)c1ccc(-n2cc(C(=O)NCc3cccs3)nn2)cc1
inhibition [1]: Tde
Activity [2]: Non-Toxic
inhibition [3]: Active
Activity [4]: Dose-Dependent Effect
Activity [5]: 50%
Activity [6]: Dose-Dependent Effect
inhibition [7]: Active
inhibition [8]: Active
inhibition [9]: Dose-Dependent Effect
Activity [10]: Tde

O=C(NCCc1ccccc1)c1cn(-c2cccc3ncccc23)nn1
Activity [11]: 68%

N#Cc1ccc(-n2cc(C(=O)Nc3ccc(Br)cc3)nn2)cc1
Activity [11]: 44%
